# From PubChem
# SENP1 inh: SENP1 (human) catalytic domain inhibition. hit rate 0.21% among 360,000. AID 624204. inhibition, % at 10 µM. recombinant SENP1 catalytic domain, CyPet-SUMO1-YPet FRET cleavage;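 active means inhibition at least 30% at 10 µM, raw YFP signal under a set limit, fluorescence ratio 0.5 to 1.5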
#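 system = hSENP1 catalytic domain, recombinant | reagent = SFCypet-SUMO1-SFYpet substrate at 25 nM | doses = one dose per compound, 10 µM, 0.5% DMSO | incubation = enzyme reaction for 50 min at room temperature, dark | measured by = FRET, CFP and YFP emission | controls = no-enzyme low, enzyme-DMSO high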
# SENP6 inh: blocks the human protease SENP6; hit rate 1.8% among 330,000; Recombinant SENP6 catalytic domain, aminoluciferin luminescence; inhibition, % at 10 µM;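 active means inhibition above about 50% at the single tested dose, limit read from the data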
# SENP8 block-1: inhibitors of human SENP8 protease; AID 602440; inhibition, % at 20 µM; hit rate 0.64% among 360,000; recombinant SENP8, Nedd8 substrate fluorescence; Q96LD8; in the data active means inhibition mostly above about 40%, no sharp cut-off; inactive means mostly below about 27%
# SENP7 block: blocks the human protease SENP7; Q9BQF6; inhibition, % at 5 µM; recombinant SENP7, Z-RLRGG-aminoluciferin luminescence, 40 min; hit rate 1.5% among 330,000;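 active means inhibition above about 50% at the single test dose, limit read from the data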
# Target sequence (Q9BQF6 706-1050 limits assumed): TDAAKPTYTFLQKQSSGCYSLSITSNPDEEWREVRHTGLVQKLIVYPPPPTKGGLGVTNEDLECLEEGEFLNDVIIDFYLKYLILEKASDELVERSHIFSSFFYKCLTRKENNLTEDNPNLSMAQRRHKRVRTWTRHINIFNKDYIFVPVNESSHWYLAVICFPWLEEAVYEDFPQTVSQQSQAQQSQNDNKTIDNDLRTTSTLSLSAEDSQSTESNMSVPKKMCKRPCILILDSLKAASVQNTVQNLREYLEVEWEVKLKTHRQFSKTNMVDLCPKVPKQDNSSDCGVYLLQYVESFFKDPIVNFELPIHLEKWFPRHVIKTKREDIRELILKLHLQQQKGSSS
# SENP8 block-2: SENP8 protease inhibition; inhibition, % at 10 µM; hit rate 1.2% among 330,000; Q96LD8; AID 2540; purified SENP8, Z-RLRGG-aminoluciferin cleavage, luminescence; in the data active means inhibition above about 50%
# Platelet DG rel: modulates dense granule release in human platelets | hit rate 0.22% among 300,000 | human platelet-rich plasma, SFLLRN dense granule ATP release, luminescence | inhibition, %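 (compounds screened at 7.5 µM in platelet-rich plasma)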;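 active means mean replicate score, as percent of positive control, at or above 50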
# SENP8 conf: confirmation of human SENP8 protease inhibitors | shares compounds with SENP7 block | Recombinant SENP8, Z-RLRGG-aminoluciferin luminescence, 60 min | inhibition, % at 12.5 µM | hit rate 40% among 6,200;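 active means mean inhibition across replicates above about 50%, limit read from the data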
# SENP6 conf: human SENP6 inhibition, confirmed; shares compounds with SENP7 block; recombinant SENP6, Z-RLRGG-aminoluciferin luminescence; inhibition, % at 12.5 µM; hit rate 58% among 6,200; AID 488915
# SENP7 confirm: confirmation of human SENP7 protease inhibitors; shares compounds with SENP7 block; recombinant SENP7, Z-RLRGG-aminoluciferin luminescence, 40 min; inhibition, % at 12.5 µM; hit rate 69% among 6,200; AID 488917
# Casp3 SENP sel: caspase-3 inhibition (SENP selectivity assay); shares compounds with SENP7 block; purified caspase-3, Z-DEVD-aminoluciferin luminescence, 60 min; inhibition, % at 12.5 µM; hit rate 60% among 6,200;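 active means mean inhibition above about 50%, limit read from the data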
# Target sequence (P42574 28-227 limits assumed): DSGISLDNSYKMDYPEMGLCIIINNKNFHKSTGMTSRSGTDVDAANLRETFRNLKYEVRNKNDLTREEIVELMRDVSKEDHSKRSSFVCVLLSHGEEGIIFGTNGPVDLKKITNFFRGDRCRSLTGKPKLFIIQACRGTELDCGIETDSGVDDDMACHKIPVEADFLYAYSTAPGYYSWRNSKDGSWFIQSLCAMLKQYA
# SENP luc ctr: luminescence interference (SENP counter-screen) | shares compounds with SENP7 block | Pre-incubated SENP8/Z-RLRGG-aminoluciferin, luciferase luminescence interference | inhibition, % at 12.5 µM | hit rate 39% among 6,200;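 active means mean inhibition above about 50% when retested at one dose, limit read from the data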
# Numbers stand for hits; . = inactive; ? = inconclusive; / = no result given. Shown are actives, neighbours in structure and some others; about 2.6% of the full set was active somewhere.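 How the source made its calls, unless noted: active means mean inhibition above about 50% in the one-dose retest (limit read from the data); inactive means the rest.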
SMILES,SENP1 inh,SENP6 inh,SENP8 block-1,SENP7 block,SENP8 block-2,Platelet DG rel,SENP8 conf,SENP6 conf,SENP7 confirm,Casp3 SENP sel,SENP luc ctr
COc1cccc(C(=O)N2CCN(C3CCC(c4ccccc4)CC3)CC2)c1OC (centres undefined),.,.,.,.,.,/,/,/,/,/,/
CSc1nsc(NC(=O)OCc2ccc(Cl)cc2)n1,.,.,.,.,.,.,/,/,/,/,/
Cc1ncoc1C(=O)Nc1ncc([N+](=O)[O-])s1,.,94.9,.,96.7,92.6,.,99.2,99.8,102.9,99.0,98.4
O=C(Nc1ccc(N2CCCCC2)cc1)c1ccccc1,.,84,.,90,75,.,.,85,98,92,.
CCOc1ccc(N/C=C/C(=O)c2ccc(OC)cc2)cc1,.,.,.,.,.,.,/,/,/,/,/
O=C(Nc1cccc(Cl)c1)N1CCCCCC1,.,.,.,.,.,.,/,/,/,/,/
O=C(Nc1cccnc1)c1noc2c1CCCC2,.,.,.,.,.,.,/,/,/,/,/
CC(=O)OC(C[N+]1(C)CCCCCC1)c1ccccc1 (centres undefined),.,.,.,.,.,.,/,/,/,/,/
COc1ccc(CNC(=O)c2[nH]c(C(F)(F)F)nc2-c2ccccc2)cc1,.,/,.,/,/,/,/,/,/,/,/
O=C(N/N=C\c1ccc2c(c1)OCO2)c1ccco1,.,68.8,.,71.9,63.6,.,68.5,67.1,91.4,89.8,68.4
c1ccc(-c2noc(-c3ccc4ccccc4c3)n2)nc1,.,97,.,100,96,.,94,99,101,97,60
COc1cc(-c2noc(-c3cccc(Cl)c3)n2)cc(OC)c1OC,.,.,.,.,.,.,/,/,/,/,/
COc1ccccc1N1C(=O)c2ccccc2NC1c1ccncc1 (centres undefined),.,.,.,.,.,.,/,/,/,/,/
O=C1/C(=C\c2cccnc2)Sc2ccccc21,.,.,.,.,.,.,/,/,/,/,/
Cc1ccc(S(=O)(=O)Nc2cc(C)c(O)c(S(=O)(=O)c3ccc(C)cc3)c2)cc1,.,.,.,.,.,.,/,/,/,/,/
COc1ccc(-c2nc3ccccn3c2Cl)cc1,.,97,.,100,96,.,.,99,103,98,97
CO/N=C/C(C(C)=O)C(=O)Nc1ccc(Cl)cc1Cl (centres undefined),.,56,.,.,.,.,.,.,.,.,.
CC1(C)CC(NC(=O)Cc2ccc(Cl)cc2)CC(C)(C)N1,.,.,.,.,.,.,/,/,/,/,/
CCOC(=O)c1[nH]c2ccc(C)cc2c1N,.,50,.,.,.,.,54,54,88,82,72
c1ccc(C2CSc3ccccc3N2)cc1 (centres undefined),.,72,.,.,.,.,.,.,.,.,.
Cc1cc(O)cc2c1C(=O)/C(=C/c1ccco1)O2,.,66.7,.,.,63.5,.,85.3,86.6,98.5,89.5,89.1
CCCc1cc(C(=O)Nc2ccc(F)cc2F)no1,.,63,.,.,.,.,.,.,71,60,.
O=C(O)c1cccc(NC(=O)c2ccc3c(c2)C(=O)N(CC2CCCO2)C3=O)c1 (centres undefined),.,83,.,71,50,.,87,85,99,74,78
COc1ccc(C(=O)/C=C/Nc2cccc(O)c2)cc1,.,93,.,85,88,55,96,97,102,91,91
CCc1ccc(NSc2ccccc2[N+](=O)[O-])cc1,.,.,.,55.9,.,.,.,.,.,.,.
SMILES,SENP1 inh,SENP6 inh,SENP8 block-1,SENP7 block,SENP8 block-2,Platelet DG rel,SENP8 conf,SENP6 conf,SENP7 confirm,Casp3 SENP sel,SENP luc ctr
COc1ccc(-n2c(=O)c3c4c(sc3n(CC(=O)Nc3cc(C)[nH]n3)c2=O)CCC4)c(OC)c1,.,.,.,.,.,.,/,/,/,/,/
O=C(OCC(=O)c1ccc[nH]1)c1ccc([N+](=O)[O-])cc1,.,.,.,.,.,/,/,/,/,/,/
CC(=O)Nc1ccc2c(c1)OCCO2,.,.,.,.,.,.,/,/,/,/,/
CCOC(=O)Nc1ccc2nc(N3CCCCCC3)sc2c1,.,58,.,.,.,.,.,.,69,.,.
Cc1cccc2cc(C(c3nnnn3CC3CCCO3)N3CCOCC3)c(=O)[nH]c12 (centres undefined),.,.,.,.,.,.,/,/,/,/,/
Cc1ccccc1CC(=O)Nc1ccc(C(=O)N2CCCC2)cc1,.,.,.,55,.,.,.,.,69,78,53
CC(=C\c1ccccc1)/C=C1/SC(=S)N(CCC(=O)O)C1=O,.,91,.,.,89,.,.,92,94,80,51
CCC(=O)N(c1ccc(F)cc1)C1C=CS(=O)(=O)C1 (centres undefined),.,.,.,95,.,.,.,.,.,.,.
Oc1ccc(N=Nc2n[nH]c(-c3ccccc3)n2)cc1,.,94.2,.,98.3,96.1,.,97.8,98.5,102.3,97.8,97.5
Nc1nnc(SCC(=O)NC2CCCCCC2)s1,.,.,.,.,.,.,/,/,/,/,/
COc1ccc2occ(C(=O)c3ccc(N)cc3)c2c1,.,.,.,53,.,.,55,54,82,.,65
CCc1ccc(C(=O)COC(=O)c2n[nH]c3ccccc23)cc1,.,.,.,74.4,77.2,.,.,78.1,92.9,61.3,.
COc1cc(/C(C)=C/c2ccccc2)c2c(c1)oc1ccccc12,/,/,/,/,/,.,/,/,/,/,/
O=C(/C=C/c1cccs1)Nc1cccnc1,.,.,.,.,.,.,/,/,/,/,/
O=C(O)c1cccc(-c2noc(-c3cccc(Cl)c3)n2)c1,.,99.3,.,100.7,98.1,/,99.2,100.3,103.3,97.5,96.5
CCNC(=O)C1(C)CCN(C(=O)CCc2ccccc2)C1 (centres undefined),.,/,.,/,/,/,/,/,/,/,/
Cc1cccc(NC(=O)[C@@H](CC(C)C)NC(=O)[C@@H]2Cc3ccccc3CN2)c1,.,.,.,.,.,.,/,/,/,/,/
COc1cc(/C=C/c2noc(-c3ccccc3O)n2)cc(OC)c1OC,.,.,.,.,.,.,/,/,/,/,/
Clc1ccccc1/C=C/c1nc(-c2ccccn2)no1,.,96,.,100,95,?,99,100,103,98,74
